Measured values from ChEMBL document CHEMBL3826880, “Synthesis and evaluation of (+)-decursin derivatives as inhibitors of the Wnt/β-catenin pathway” (Bioorg Med Chem Lett, 2016).
pIC50: −log10 of the molar value. Calls of active or inactive are those of the source. The calls are words filed in the database; no cut-off is given here.

What was measured:
[1] = Antitumor activity against human PC3 cells xenografted in athymic nude mouse at 50 mg/kg, ip administered daily for 5 weeks; type: functional; settings: PC-3, ip, 840 h, read-out: TGI
[2] = Inhibition of Wnt/beta-catenin pathway in human HEK293 cells after 15 hrs by TOPflash dual luciferase reporter gene assay; type: cell-based; settings: HEK293, 15 h
[3] = Inhibition of Wnt/beta-catenin pathway in human HEK293 cells at 20 uM after 15 hrs by TOPflash dual luciferase reporter gene assay; type: cell-based
Method in brief: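 HEK293 TOPFlash reporter cells were seeded at 15,000 cells/well in duplicate and grown 24 h. Compounds were then added with Wnt3a-conditioned medium from Wnt3a-secreting L cells (0.22-filtered, two harvests combined); controls ran with or without Wnt3a-CM. After 15 h, dual luciferase activity was read as RLU normalized to cell titer, averaged over three experiments. Single-concentration screen at 20 µM.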

[4] = target: T1, Catenin beta-1 (Homo sapiens) (UniProt P35222); test: Inhibition of beta-catenin levels in human PC3 cells assessed as downregulation of c-myc levels at 12.5 to 50 uM after 15 hrs by Western blot analysis; type: cell-based; settings: PC-3
T1 sequence (whole entry): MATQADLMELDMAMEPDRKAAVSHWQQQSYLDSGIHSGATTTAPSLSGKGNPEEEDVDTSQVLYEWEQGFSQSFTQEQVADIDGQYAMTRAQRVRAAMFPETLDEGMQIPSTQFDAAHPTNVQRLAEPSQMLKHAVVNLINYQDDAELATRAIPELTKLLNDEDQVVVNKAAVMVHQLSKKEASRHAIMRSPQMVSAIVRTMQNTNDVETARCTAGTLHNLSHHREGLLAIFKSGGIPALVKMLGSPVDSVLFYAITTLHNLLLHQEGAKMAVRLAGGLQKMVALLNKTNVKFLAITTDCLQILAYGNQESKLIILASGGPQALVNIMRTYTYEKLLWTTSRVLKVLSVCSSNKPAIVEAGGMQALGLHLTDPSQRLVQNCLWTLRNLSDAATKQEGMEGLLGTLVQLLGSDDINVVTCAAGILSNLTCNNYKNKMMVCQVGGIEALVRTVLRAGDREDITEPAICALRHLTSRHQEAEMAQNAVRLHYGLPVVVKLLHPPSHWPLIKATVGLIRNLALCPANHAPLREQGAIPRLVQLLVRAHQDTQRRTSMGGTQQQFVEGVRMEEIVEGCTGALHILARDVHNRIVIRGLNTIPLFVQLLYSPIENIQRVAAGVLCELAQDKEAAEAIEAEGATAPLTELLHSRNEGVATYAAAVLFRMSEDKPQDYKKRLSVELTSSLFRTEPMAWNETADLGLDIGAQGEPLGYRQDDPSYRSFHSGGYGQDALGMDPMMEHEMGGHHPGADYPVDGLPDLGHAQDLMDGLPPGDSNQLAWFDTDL
Method in brief: (§1)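 PC3 cells were incubated with vehicle (DMSO) or compound for 15 h. Cell extracts were western blotted with anti-cyclin D1 and anti-myc antibodies, then reprobed with anti-actin as the control, with ECL detection.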

[5] = target: T1, Catenin beta-1 (Homo sapiens); test: Downregulation of Wnt3a-CM-induced beta-catenin levels in human HEK293 cells at 12.5 to 50 uM after 15 hrs by Western blot analysis; type: cell-based
Method in brief: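 HEK293 reporter cells were treated with vehicle (DMSO) or compound in the presence of Wnt3a-CM for 15 h. Cytosolic proteins were western blotted with a β-catenin antibody, then reprobed for actin as the fraction control, with HRP secondary and ECL detection.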

[6] = target: T1, Catenin beta-1 (Homo sapiens); test: Downregulation of cytoplasmic beta-catenin levels in human PC3 cells after 15 hrs by Western blot analysis; type: cell-based; settings: PC-3
Method in brief: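 Cytosolic fractions from PC3 cells (DMEM, 10% FBS) treated with vehicle (DMSO) or compound were western blotted with a β-catenin antibody, then reprobed with anti-actin as the fraction control.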

[7] = target: T1, Catenin beta-1 (Homo sapiens); test: Inhibition of beta-catenin levels in human PC3 cells assessed as downregulation of cyclinD1 levels at 12.5 to 50 uM after 15 hrs by Western blot analysis; type: cell-based; settings: PC-3; method in brief: as §1
[8] = Cytotoxicity against human PC3 cells assessed as cell viability after 24 to 48 hrs by cell Titer-Glo assay; type: functional, cell-based; settings: PC-3
Method in brief: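 Androgen-independent PC3 cells in 96-well plates were exposed to varying compound concentrations for 24 h (figure legend) or 48 h (methods note). Viability was measured in triplicate with the CellTiter-Glo luminescent assay.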

[9] = Inhibition of Wnt/beta-catenin pathway in human HEK293 cells assessed as decrease in Wnt3a-CM-induced beta-catenin response transcription after 15 hrs by TOPflash dual luciferase reporter gene assay; type: cell-based; settings: HEK293, 15 h

SMILES | inhibition [3] [%] | further results
CC1(C)Oc2cc3oc(=O)ccc3cc2C[C@@H]1OC(=O)/C=C/c1ccc(O)c(O)c1 | 99.5 | inhibition in vivo at 50 mg/kg [1]: > 80%; pIC50 [2]: 4.91
CC(=O)Oc1ccc(/C=C/C(=O)O[C@H]2Cc3cc4ccc(=O)oc4cc3OC2(C)C)cc1 | 79.6 | –
CC1(C)Oc2cc3oc(=O)ccc3cc2C[C@@H]1OC(=O)CCc1ccccc1 | 10.6 | –
CC(=O)Oc1ccccc1CCC(=O)O[C@H]1Cc2cc3ccc(=O)oc3cc2OC1(C)C | 23.1 | –
CC1(C)Oc2cc3oc(=O)ccc3cc2C[C@@H]1OC(=O)/C=C/c1cccc(O)c1O | 95.7 | –
CC(=O)Oc1cccc(/C=C/C(=O)O[C@H]2Cc3cc4ccc(=O)oc4cc3OC2(C)C)c1OC(C)=O | 89.7 | –
CC1(C)Oc2cc3oc(=O)ccc3cc2C[C@@H]1OC(=O)/C=C/c1ccc(O)cc1 | 78.1 | –
COc1cc(OC)c(OC)cc1/C=C/C(=O)O[C@H]1Cc2cc3ccc(=O)oc3cc2OC1(C)C | 59.6 | –
CC1(C)Oc2cc3oc(=O)ccc3cc2C[C@@H]1OC(=O)CCc1ccccc1O | 10 | –
CC1(C)Oc2cc3oc(=O)ccc3cc2C[C@@H]1OC(=O)/C=C/c1ccccc1O | 94.2 | –
CC1(C)Oc2cc3oc(=O)ccc3cc2C[C@@H]1OC(=O)/C=C/c1ccc(Br)cc1 | 40.1 | –
COc1ccc(CCC(=O)O[C@H]2Cc3cc4ccc(=O)oc4cc3OC2(C)C)cc1 | 41.5 | –
COc1ccc(OC)c(CCC(=O)O[C@H]2Cc3cc4ccc(=O)oc4cc3OC2(C)C)c1 | 19.9 | –
COc1cccc(/C=C/C(=O)O[C@H]2Cc3cc4ccc(=O)oc4cc3OC2(C)C)c1OC | 57.8 | –
COc1ccc(/C=C/C(=O)O[C@H]2Cc3cc4ccc(=O)oc4cc3OC2(C)C)cc1OC | 42.3 | –
CC(=O)Oc1cc(/C=C/C(=O)O[C@H]2Cc3cc4ccc(=O)oc4cc3OC2(C)C)cc(OC(C)=O)c1OC(C)=O | 67.4 | –
CC(=O)Oc1cccc(/C=C/C(=O)O[C@H]2Cc3cc4ccc(=O)oc4cc3OC2(C)C)c1 | 97 | inhibition [4]: Active; Activity [5]: Active; Activity [6]: Dose-dependent effect; inhibition [7]: Active; pIC50 [8]: 5.05; pIC50 [9]: 5.01
CC1(C)Oc2cc3oc(=O)ccc3cc2C[C@@H]1OC(=O)/C=C/c1cccc(F)c1 | 93.6 | –
CC1(C)Oc2cc3oc(=O)ccc3cc2C[C@@H]1OC(=O)/C=C/c1ccccc1 | 81.1 | –
COc1ccc(OC)c(/C=C/C(=O)O[C@H]2Cc3cc4ccc(=O)oc4cc3OC2(C)C)c1 | 65.3 | –
CC1(C)Oc2cc3oc(=O)ccc3cc2C[C@@H]1OC(=O)CCc1cccc(O)c1O | 81.4 | –
CC(=O)Oc1ccccc1/C=C/C(=O)O[C@H]1Cc2cc3ccc(=O)oc3cc2OC1(C)C | 95.9 | –
CC1(C)Oc2cc3oc(=O)ccc3cc2C[C@@H]1OC(=O)/C=C/c1cc(O)c(O)c(O)c1 | 75.3 | –

SMILES | inhibition [3] [%] | further results
CC1(C)Oc2cc3oc(=O)ccc3cc2C[C@@H]1OC(=O)CCc1cccc(O)c1 | 42 | –
COc1ccc(CCC(=O)O[C@H]2Cc3cc4ccc(=O)oc4cc3OC2(C)C)cc1OC | 25.1 | –
CC1(C)Oc2cc3oc(=O)ccc3cc2C[C@@H]1OC(=O)/C=C/c1ccc([N+](=O)[O-])cc1 | 34.3 | –
CC1(C)Oc2cc3oc(=O)ccc3cc2C[C@@H]1OC(=O)CCc1ccc(O)c(O)c1 | 68 | –
COc1ccccc1/C=C/C(=O)O[C@H]1Cc2cc3ccc(=O)oc3cc2OC1(C)C | 88.3 | –
COc1cccc(CCC(=O)O[C@H]2Cc3cc4ccc(=O)oc4cc3OC2(C)C)c1OC | 13.5 | –
COc1cccc(/C=C/C(=O)O[C@H]2Cc3cc4ccc(=O)oc4cc3OC2(C)C)c1 | 87.5 | –
COc1ccc(/C=C/C(=O)O[C@H]2Cc3cc4ccc(=O)oc4cc3OC2(C)C)c(OC)c1 | 52.8 | –
CC1(C)Oc2cc3oc(=O)ccc3cc2C[C@@H]1OC(=O)CCc1ccc(O)cc1 | 32.8 | –
CC(C)=CC(=O)O[C@H]1Cc2cc3ccc(=O)oc3cc2OC1(C)C [DECURSIN] | 79.4 | pIC50 [2]: 3.75
CC(=O)Oc1ccc(CCC(=O)O[C@H]2Cc3cc4ccc(=O)oc4cc3OC2(C)C)cc1OC(C)=O | 46.4 | –
COc1ccc(/C=C/C(=O)O[C@H]2Cc3cc4ccc(=O)oc4cc3OC2(C)C)cc1 | 54.8 | –
CC1(C)Oc2cc3oc(=O)ccc3cc2C[C@@H]1OC(=O)/C=C/c1cccc(O)c1 | 93.3 | –
CC(=O)Oc1ccc(/C=C/C(=O)O[C@H]2Cc3cc4ccc(=O)oc4cc3OC2(C)C)cc1OC(C)=O | 94 | –
COc1cccc(CCC(=O)O[C@H]2Cc3cc4ccc(=O)oc4cc3OC2(C)C)c1 | 49.9 | –
CC(=O)Oc1cccc(CCC(=O)O[C@H]2Cc3cc4ccc(=O)oc4cc3OC2(C)C)c1 | 27.5 | –
COc1ccccc1CCC(=O)O[C@H]1Cc2cc3ccc(=O)oc3cc2OC1(C)C | 50.4 | –
CC(=O)Oc1cccc(CCC(=O)O[C@H]2Cc3cc4ccc(=O)oc4cc3OC2(C)C)c1OC(C)=O | 77.7 | –
CC1(C)Oc2cc3oc(=O)ccc3cc2C[C@@H]1OC(=O)/C=C/c1cccc(Br)c1 | 84.8 | –
COc1ccc(CCC(=O)O[C@H]2Cc3cc4ccc(=O)oc4cc3OC2(C)C)c(OC)c1 | 18.8 | –
CC(=O)Oc1ccc(CCC(=O)O[C@H]2Cc3cc4ccc(=O)oc4cc3OC2(C)C)cc1 | 12 | –
COc1cc(/C=C/C(=O)O[C@H]2Cc3cc4ccc(=O)oc4cc3OC2(C)C)cc(OC)c1OC | 46.9 | –
